According to ChEMBL document CHEMBL1687901 (J Med Chem, 2011):
≈ marks a conversion by molar mass, not a printed value.

Key:
Streptococcus pneumoniae [1] = experiment: Antibacterial activity against tetracycline-resistant Streptococcus pneumoniae isolate 160 harboring tet(M) gene by CLSI M07-A8 method; assay type: functional
Outline: (§1)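 MICs were determined by CLSI broth microdilution in freshly prepared cation-adjusted Mueller Hinton broth, kept at 4 °C before use. Defibrinated horse blood was added as appropriate. Runs met QC ranges for comparator antibiotics with ATCC quality control strains.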

Streptococcus pneumoniae [2] = experiment: Antibacterial activity against Streptococcus pneumoniae ATCC 49619 by CLSI M07-A8 method; assay type: functional
Escherichia coli [3] = experiment: Antibacterial activity against Escherichia coli ATCC 25922 by CLSI M07-A8 method; assay type: functional
Staphylococcus aureus [4] = experiment: Antibacterial activity against tetracycline-resistant Staphylococcus aureus isolate 161 harboring tet(M) gene by CLSI M07-A8 method; assay type: functional; outline: as §1
Escherichia coli [5] = experiment: Antibacterial activity against tetracycline-resistant Escherichia coli isolate 155 harboring tet(A) gene by CLSI M07-A8 method; assay type: functional
Outline: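 MICs were determined by CLSI broth microdilution in freshly prepared cation-adjusted Mueller Hinton broth, kept at 4 °C before use. Defibrinated horse blood was added as appropriate. The highest concentration tested was 32 μg/mL. Runs met QC ranges for comparator antibiotics with ATCC quality control strains.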

Staphylococcus aureus [6] = experiment: Antibacterial activity against wild type Staphylococcus aureus Smith ATCC 13709 by CLSI M07-A8 method; assay type: functional
Escherichia coli [7] = experiment: Inhibition of protein synthesis in Escherichia coli S30 extract by coupled transcription/translation assay; assay type: functional
Outline: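 Coupled transcription/translation used an E. coli S30 extract with a firefly luciferase reporter. Compounds were diluted in water and tested as a three-point titration in duplicate. Reactions ran 1 h at 37 °C and were stopped on ice for 5 min, then luciferase substrate was added and luminescence read. Percent inhibition was calculated against uninhibited controls averaged per plate, and IC50 derived.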

Staphylococcus aureus [8] = experiment: Antibacterial activity against tetracycline-resistant Staphylococcus aureus isolate 158 harboring tet(K) gene by CLSI M07-A8 method; assay type: functional; outline: as §1
Klebsiella pneumoniae = experiment: Antibacterial activity against Klebsiella pneumoniae ATCC 13883 by CLSI M07-A8 method; assay type: functional
[9] = Half life in Sprague-Dawley rat at 1 mg/kg, iv and 10 mg/kg, po; assay type: ADME, organism-based; conditions: in vivo
Rattus norvegicus = experiment: Oral bioavailability in Sprague-Dawley rat at 1 mg/kg, iv and 10 mg/kg, po; assay type: ADME, organism-based; conditions: in vivo
[10] = AUC in Sprague-Dawley rat at 1 mg/kg, iv and 10 mg/kg, po; assay type: ADME, organism-based; conditions: plasma
Staphylococcus aureus [11] = experiment: Antibacterial activity against Staphylococcus aureus by CLSI M07-A8 method; assay type: functional
Escherichia coli [12] = experiment: Antibacterial activity against Escherichia coli ATCC 25922 infected in iv dosed mouse septicemia model assessed as mouse protection after 48 hrs; assay type: functional; conditions: ATCC 25922, iv, read-out: PD50
Outline: (§2)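 Mice were challenged intraperitoneally with bacteria mixed with 5% mucin. For S. aureus ATCC 13709 (Smith) the inoculum was 2.1 × 10^6 cfu/mouse, and for E. coli ATCC 25922 it was 2.0 × 10^7 cfu/mouse. PD50 in mg/kg was calculated from survival at 48 h.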

Escherichia coli [13] = experiment: Antibacterial activity against Escherichia coli by CLSI M07-A8 method; assay type: functional
Staphylococcus aureus [14] = experiment: Antibacterial activity against Staphylococcus aureus ATCC 13709 infected in iv dosed mouse septicemia model assessed as mouse protection after 48 hrs; assay type: functional; conditions: ATCC 13709, iv, read-out: PD50; outline: as §2
Haemophilus influenzae = experiment: Antibacterial activity against Haemophilus influenzae by CLSI M07-A8 method; assay type: functional
Streptococcus pneumoniae [15] = experiment: Antibacterial activity against Streptococcus pneumoniae by CLSI M07-A8 method; assay type: functional
[16] = Clearance in Sprague-Dawley rat at 1 mg/kg, iv and 10 mg/kg, po; assay type: ADME, organism-based; conditions: in vivo
in vivo = conditions: Sprague-Dawley, rat, iv, 1 mg/kg

| Structure (SMILES) | MIC (Streptococcus pneumoniae [1]) | MIC (Streptococcus pneumoniae [2]) | MIC (Escherichia coli [3]) | MIC (Staphylococcus aureus [4]) | MIC (Escherichia coli [5]) | MIC (Staphylococcus aureus [6]) | IC50 (Escherichia coli [7]) | MIC (Staphylococcus aureus [8]) | MIC (Klebsiella pneumoniae) | also measured |
| --- | --- | --- | --- | --- | --- | --- | --- | --- | --- | --- |
| CN(C)[C@@H]1C(O)=C(C(N)=O)C(=O)[C@@]2(O)C(O)=C3C(=O)c4c(O)c(N)nc(Cl)c4C[C@H]3C[C@@H]12 | 4 µg/mL (≈ 8.6 µM) | 0.016 µg/mL (≈ 0.0344 µM) | 0.25 µg/mL (≈ 0.538 µM) | 4 µg/mL (≈ 8.6 µM) | > 32 µg/mL | 0.016 µg/mL (≈ 0.0344 µM) | 1.1 µg/mL (≈ 2.37 µM) | 8 µg/mL (≈ 17.2 µM) | 0.5 µg/mL (≈ 1.08 µM) |  |
| CN(C)CCCNc1nc(Cl)c2c(c1O)C(=O)C1=C(O)[C@]3(O)C(=O)C(C(N)=O)=C(O)[C@@H](N(C)C)[C@@H]3C[C@@H]1C2.Cl | 4 µg/mL | 1 µg/mL | 8 µg/mL | 8 µg/mL | > 32 µg/mL | 2 µg/mL | 0.58 µg/mL | 2 µg/mL | 16 µg/mL |  |
| CN(C)CC(C)(C)CNc1nc(Cl)c2c(c1O)C(=O)C1=C(O)[C@]3(O)C(=O)C(C(N)=O)=C(O)[C@@H](N(C)C)[C@@H]3C[C@@H]1C2.Cl | 0.125 µg/mL | 0.016 µg/mL | 0.5 µg/mL | 2 µg/mL | 8 µg/mL | 0.5 µg/mL | 0.7 µg/mL | 0.125 µg/mL | 2 µg/mL | half-life [9]: 4.3 h; F (Rattus norvegicus): 0.8%; AUC [10]: 4870 ng·h/mL; MIC50 (Staphylococcus aureus [11]): 0.125 µg/mL; MIC90 (Staphylococcus aureus [11]): 2 µg/mL; ED50 (Escherichia coli [12]): 17 mg/kg; MIC50 (Escherichia coli [13]): 1 µg/mL; MIC90 (Escherichia coli [13]): 4 µg/mL; ED50 (Staphylococcus aureus [14]): 0.36 mg/kg; MIC50 (Haemophilus influenzae): 1 µg/mL; MIC90 (Haemophilus influenzae): 1 µg/mL; MIC (Streptococcus pneumoniae [15]): ≤ 0.016 µg/mL; MIC50 (Streptococcus pneumoniae [15]): ≤ 0.016 µg/mL; MIC90 (Streptococcus pneumoniae [15]): 0.063 µg/mL; clearance [16]: 3.37 mL/min/kg; Vd (in vivo): 1.26 L/kg |
| CN(C)[C@@H]1C(O)=C(C(N)=O)C(=O)[C@@]2(O)C(O)=C3C(=O)c4c(O)c(-c5ccccc5)nc(Cl)c4C[C@H]3C[C@@H]12.Cl | 8 µg/mL | 8 µg/mL | > 32 µg/mL | 2 µg/mL | > 32 µg/mL | 1 µg/mL |  | 1 µg/mL | > 32 µg/mL |  |
| CN(C)c1nc(NC(=O)CNC(C)(C)C)c(O)c2c1C[C@H]1C[C@H]3[C@H](N(C)C)C(O)=C(C(N)=O)C(=O)[C@@]3(O)C(O)=C1C2=O.Cl | 4 µg/mL | 4 µg/mL | 32 µg/mL | 32 µg/mL | > 32 µg/mL | 16 µg/mL | 0.71 µg/mL | 8 µg/mL | > 32 µg/mL |  |
| CCCNc1nc(N(C)C)c2c(c1O)C(=O)C1=C(O)[C@]3(O)C(=O)C(C(N)=O)=C(O)[C@@H](N(C)C)[C@@H]3C[C@@H]1C2.Cl.Cl | > 32 µg/mL | 8 µg/mL | 32 µg/mL | > 32 µg/mL | > 32 µg/mL |  | 3.4 µg/mL |  | > 32 µg/mL |  |
| CN(C)[C@@H]1C(O)=C(C(N)=O)C(=O)[C@@]2(O)C(O)=C3C(=O)c4c(O)c(N)nc(F)c4C[C@H]3C[C@@H]12.Cl.Cl | 2 µg/mL | 0.063 µg/mL | 0.25 µg/mL | 2 µg/mL | > 32 µg/mL | 0.063 µg/mL | 0.93 µg/mL | 8 µg/mL | 1 µg/mL |  |
| Cc1ncc2c(c1O)C(=O)C1=C(O)[C@]3(O)C(=O)C(C(N)=O)=C(O)[C@@H](N(C)C)[C@@H]3C[C@@H]1C2.Cl.Cl | 16 µg/mL | 1 µg/mL | 8 µg/mL | 32 µg/mL | > 32 µg/mL | 4 µg/mL |  | 32 µg/mL | 8 µg/mL |  |
| CN(C)[C@@H]1C(O)=C(C(N)=O)C(=O)[C@@]2(O)C(O)=C3C(=O)c4c(O)c(NC(=O)CNC(C)(C)C)nc(F)c4C[C@H]3C[C@@H]12.Cl.Cl | 8 µg/mL | 2 µg/mL | 8 µg/mL | 16 µg/mL | > 32 µg/mL | 4 µg/mL | 0.36 µg/mL | 16 µg/mL | 16 µg/mL |  |
| CCCNc1nc(F)c2c(c1O)C(=O)C1=C(O)[C@]3(O)C(=O)C(C(N)=O)=C(O)[C@@H](N(C)C)[C@@H]3C[C@@H]1C2.Cl.Cl | 4 µg/mL | 4 µg/mL | 2 µg/mL | 2 µg/mL | 16 µg/mL | 0.25 µg/mL | 2.8 µg/mL | 0.25 µg/mL | 8 µg/mL |  |
| CN(C)[C@@H]1C(O)=C(C(N)=O)C(=O)[C@@]2(O)C(O)=C3C(=O)c4c(cnc(-c5ccccc5)c4O)C[C@H]3C[C@@H]12.Cl.Cl | 8 µg/mL | 2 µg/mL | 16 µg/mL | 8 µg/mL | > 32 µg/mL | 4 µg/mL |  | 16 µg/mL | 32 µg/mL |  |
| CCCNc1nc(Cl)c2c(c1O)C(=O)C1=C(O)[C@]3(O)C(=O)C(C(N)=O)=C(O)[C@@H](N(C)C)[C@@H]3C[C@@H]1C2.Cl.Cl.Cl | 4 µg/mL | 0.25 µg/mL |  | 1 µg/mL | 16 µg/mL | 0.063 µg/mL | 5.3 µg/mL | 0.5 µg/mL | 8 µg/mL |  |
| CN(C)[C@@H]1C(O)=C(C(N)=O)C(=O)[C@@]2(O)C(O)=C3C(=O)c4c(O)c(NC(=O)CNC(C)(C)C)nc(Cl)c4C[C@H]3C[C@@H]12.Cl.Cl.Cl | 16 µg/mL | 1 µg/mL | 4 µg/mL | 32 µg/mL | > 32 µg/mL | 2 µg/mL | 0.78 µg/mL | 32 µg/mL | 8 µg/mL |  |
| CN(C)c1cc(CNCC(C)(C)C)c(O)c2c1C[C@H]1C[C@H]3[C@H](N(C)C)C(O)=C(C(N)=O)C(=O)[C@@]3(O)C(O)=C1C2=O [OMADACYCLINE] | 0.125 µg/mL (≈ 0.225 µM) | 0.031 µg/mL (≈ 0.0557 µM) | 2 µg/mL (≈ 3.59 µM) | 2 µg/mL (≈ 3.59 µM) | 16 µg/mL (≈ 28.7 µM) | 0.5 µg/mL (≈ 0.898 µM) |  | 0.25 µg/mL (≈ 0.449 µM) | 2 µg/mL (≈ 3.59 µM) |  |
| CN(C)[C@@H]1C(O)=C(C(N)=O)C(=O)[C@@]2(O)C(O)=C3C(=O)c4c(O)cccc4[C@@](C)(O)[C@H]3C[C@@H]12 [TETRACYCLINE] |  | 0.25 µg/mL (≈ 0.563 µM) |  |  | > 32 µg/mL |  |  |  |  | MIC50 (Staphylococcus aureus [11]): 0.125 µg/mL (≈ 0.281 µM); MIC90 (Staphylococcus aureus [11]): > 64 µg/mL; ED50 (Escherichia coli [12]): 17 mg/kg; MIC90 (Escherichia coli [13]): > 64 µg/mL; ED50 (Staphylococcus aureus [14]): 0.35 mg/kg; MIC (Haemophilus influenzae): 0.25 µg/mL (≈ 0.563 µM); MIC (Streptococcus pneumoniae [15]): 0.125 µg/mL (≈ 0.281 µM) |
